Reference: ChEMBL document CHEMBL3868630, “Synthesis, anti-proliferative activity, SAR study, and preliminary in vivo toxicity study of substituted N,N'-bis(arylmethyl)benzimidazolium salts against a panel of non-small cell lung cancer cell lines” (Bioorg Med Chem, 2017)
pIC50: −log10 of the molar value.

Key:
[1] = Growth inhibition of human NCI-H460 cells after 48 hrs by SRB assay; type: functional; settings: NCI-H460, 48 h
[2] = Growth inhibition of human NCI-H322M cells after 48 hrs by SRB assay; type: functional; settings: for CC50: read-out: LC50 (the source's name)
[3] = Cytotoxicity against human HOP92 cells assessed as cell growth at 10 uM after 48 hrs by SRB assay relative to control; type: functional; settings: HOP-92, 48 h, read-out: Activity
[4] = Cytotoxicity against human HCC827 cells assessed as decrease in cell viability after 72 hrs by MTT assay; type: functional, cell-based; settings: HCC827, 72 h
Outline: (§1)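 Cells kept in RPMI 1640 with 10% FBS at 37 °C, 5% CO2, passaged every 2-3 days; seeded at 5,000-7,000 cells/well and left 24 h. Compounds dissolved in 1% DMSO, diluted in fresh medium to 1, 4, 16 and 32 µM, added in sextuplicate; 72 h exposure. MTT added for 3-4 h, medium removed, DMSO added for 15 min at 37 °C, OD read at 540 nm.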

[5] = Cytotoxicity against human NCI-H23 cells assessed as cell growth at 10 uM after 48 hrs by SRB assay relative to control; type: functional; settings: NCI-H23, 48 h, read-out: Activity
[6] = Growth inhibition of human EKVX cells after 48 hrs by SRB assay; type: functional
[7] = Growth inhibition of human NCI-H226 cells after 48 hrs by SRB assay; type: functional; settings: NCI-H226, 48 h
[8] = Growth inhibition of human HOP62 cells after 48 hrs by SRB assay; type: functional; settings: HOP-62, 48 h; for CC50: read-out: LC50 (the source's name)
[9] = Cytotoxicity against human HOP62 cells assessed as cell growth at 10 uM after 48 hrs by SRB assay relative to control; type: functional; settings: HOP-62, 48 h, read-out: Activity
[10] = Cytotoxicity against human NCI-H1975 cells assessed as decrease in cell viability after 72 hrs by MTT assay; type: functional, cell-based; settings: NCI-H1975, 72 h; outline: as §1
[11] = Cytotoxicity against human NCI-H460 cells assessed as decrease in cell viability after 72 hrs by MTT assay; type: functional, cell-based; settings: NCI-H460, 72 h; outline: as §1
[12] = Cytotoxicity against human EKVX cells assessed as cell growth at 10 uM after 48 hrs by SRB assay relative to control; type: functional; settings: read-out: Activity
[13] = Cytotoxicity against human NCI-H322M cells assessed as cell growth at 10 uM after 48 hrs by SRB assay relative to control; type: functional; settings: read-out: Activity
[14] = Cytotoxicity against human NCI-H460 cells assessed as cell growth at 10 uM after 48 hrs by SRB assay relative to control; type: functional; settings: NCI-H460, 48 h, read-out: Activity
[15] = Cytotoxicity against human NCI-H226 cells assessed as cell growth at 10 uM after 48 hrs by SRB assay relative to control; type: functional; settings: NCI-H226, 48 h, read-out: Activity
[16] = Growth inhibition of human HOP92 cells after 48 hrs by SRB assay; type: functional; settings: HOP-92, 48 h
[17] = Cytotoxicity against human A549 cells assessed as decrease in cell viability after 72 hrs by MTT assay; type: functional, cell-based; settings: A549, 72 h; outline: as §1
[18] = Growth inhibition of human NCI-H522 cells after 48 hrs by SRB assay; type: functional; settings: NCI-H522, 48 h; for CC50: read-out: LC50 (the source's name)
[19] = Growth inhibition of human NCI-H23 cells after 48 hrs by SRB assay; type: functional; settings: NCI-H23, 48 h
[20] = Cytotoxicity against human A549 cells assessed as cell growth at 10 uM after 48 hrs by SRB assay relative to control; type: functional; settings: A549, 48 h, read-out: Activity
[21] = Growth inhibition of human A549 cells after 48 hrs by SRB assay; type: functional; settings: A549, 48 h
[22] = Aqueous solubility of the compound; type: physicochemical

For `[Cl-].c1ccc2nc(Cn3c[n+](Cc4ccc5ccccc5n4)c4ccccc43)ccc2c1`, the GI50 [1] was 2.8 µM, the LC50 [1] was 41.8 µM and the TGI [1] was 12.3 µM. It also gave a GI50 [2] of 3.68 µM, a TGI [2] of 17.1 µM and a CC50 [2] of 43.5 µM. The growth at 10 µM [3] was -8.16%, the pIC50 [4] was 5.22 and the growth at 10 µM [5] was 32%. It also gave a GI50 [6] of 5.7 µM, an LC50 [6] of 72.1 µM and a TGI [6] of 23.7 µM. The GI50 [7] was 4.13 µM, the LC50 [7] was 78.2 µM and the TGI [7] was 20.4 µM. It also gave a GI50 [8] of 2.97 µM, a TGI [8] of 13.7 µM and a CC50 [8] of 41 µM. For the same compound, the growth at 10 µM [9] was 53.8%, the pIC50 [10] was 5.52 and the pIC50 [11] was 5.40. It also gave a growth at 10 µM [12] of 74.7%, a growth at 10 µM [13] of 78.1% and a growth at 10 µM [14] of 32.4%. The growth at 10 µM [15] was 37.1%, the GI50 [16] was 0.93 µM and the LC50 [16] was 25 µM. The TGI [16] was 4.3 µM, the pIC50 [17] was 5.00 and the GI50 [18] was 1.56 µM. The TGI [18] was 9.72 µM, the CC50 [18] was 44.7 µM and the GI50 [19] was 1.47 µM. It also gave an LC50 [19] of 49.4 µM, a TGI [19] of 10.3 µM and a growth at 10 µM [20] of 54%. The GI50 [21] was 11.6 µM, the LC50 [21] was 58 µM and the TGI [21] was 25.9 µM. For the same compound, the solubility [22] was 2400 µg/mL.
With `O=C(O)CCc1n(Cc2ccc3ccccc3c2)c2ccccc2[n+]1Cc1ccc2ccccc2c1.[Cl-]` the pIC50 [4] was less than 4.52, the pIC50 [10] was less than 4.52 and the pIC50 [11] was less than 4.52. It also gave a pIC50 [17] of less than 4.52 and a solubility [22] of less than 500 µg/mL.
In the case of `O=C(O)c1cc2c(cc1C(=O)O)[n+](Cc1ccc3ccccc3c1)cn2Cc1ccc2ccccc2c1.[Cl-]`, the pIC50 [4] was less than 4.52, the pIC50 [10] was less than 4.52 and the pIC50 [11] was less than 4.52. The pIC50 [17] was less than 4.52 and the solubility [22] was less than 500 µg/mL.
For `OCCCc1n(Cc2ccc3ccccc3c2)c2ccccc2[n+]1Cc1ccc2ccccc2c1.[Br-]`, the GI50 [1] was 2.43 µM, the LC50 [1] was 80.3 µM and the TGI [1] was 9.57 µM. For the same compound, the GI50 [2] was 2.15 µM, the TGI [2] was 9.1 µM and the CC50 [2] was 31.7 µM. The growth at 10 µM [3] was -24.3%, the pIC50 [4] was 5.22 and the growth at 10 µM [5] was 19%. The GI50 [6] was 3.68 µM, the LC50 [6] was 70.6 µM and the TGI [6] was 19.4 µM. It also gave a GI50 [7] of 2.23 µM, an LC50 [7] of 99.6 µM and a TGI [7] of 10.5 µM. The GI50 [8] was 2.32 µM, the TGI [8] was 11.6 µM and the CC50 [8] was 82.7 µM. It also gave a growth at 10 µM [9] of 37.5%, a pIC50 [10] of 5.40 and a pIC50 [11] of 5.40. It also gave a growth at 10 µM [12] of 47.6%, a growth at 10 µM [13] of 49.9% and a growth at 10 µM [14] of 18.4%. For the same compound, the growth at 10 µM [15] was 48.5%, the GI50 [16] was 0.566 µM and the LC50 [16] was 69.1 µM. The TGI [16] was 3.1 µM, the pIC50 [17] was 5.00 and the GI50 [18] was 1.05 µM. The TGI [18] was 3.95 µM, the CC50 [18] was 84.4 µM and the GI50 [19] was 1.65 µM. It also gave an LC50 [19] of 56.8 µM, a TGI [19] of 8.17 µM and a growth at 10 µM [20] of 68.4%. The GI50 [21] was 6.97 µM, the LC50 [21] was greater than 100 µM and the TGI [21] was 31.4 µM. The solubility [22] was less than 500 µg/mL.
Compound `Cc1cc2c(cc1C)[n+](Cc1ccc3ccccc3c1)cn2Cc1ccc2ccccc2c1.[Br-]` has a GI50 [1] of 0.662 µM, a GI50 [2] of 1.14 µM and a TGI [2] of 2.42 µM. It also gave a growth at 10 µM [3] of -80.8%, a pIC50 [4] of 5.70 and a growth at 10 µM [5] of -71.8%. The GI50 [6] was 1.37 µM, the TGI [6] was 2.88 µM and the GI50 [7] was 1.39 µM. The TGI [7] was 3.42 µM, the GI50 [8] was 1.03 µM and the TGI [8] was 2.47 µM. For the same compound, the growth at 10 µM [9] was -73%, the pIC50 [10] was 5.70 and the pIC50 [11] was 5.70. It also gave a growth at 10 µM [12] of -64.3%, a growth at 10 µM [13] of -8.28% and a growth at 10 µM [14] of -76.8%. The growth at 10 µM [15] was -25.5%, the GI50 [16] was 0.587 µM and the TGI [16] was 2.53 µM. The pIC50 [17] was 5.52, the GI50 [18] was 1.25 µM and the TGI [18] was 2.99 µM. For the same compound, the GI50 [19] was 0.872 µM, the TGI [19] was 2.28 µM and the growth at 10 µM [20] was -71.3%. For the same compound, the GI50 [21] was 1.42 µM, the TGI [21] was 2.95 µM and the solubility [22] was less than 500 µg/mL.
Compound `COC(=O)Cc1n(Cc2ccc3ccccc3c2)c2ccccc2[n+]1Cc1ccc2ccccc2c1.[Br-]` has a pIC50 [4] of 5.10, a pIC50 [10] of 5.22 and a pIC50 [11] of 5.15. The pIC50 [17] was 5.10 and the solubility [22] was less than 500 µg/mL.
In the case of `COc1ccc2c(c1)n(Cc1ccc3ccccc3c1)c[n+]2Cc1ccc2ccccc2c1.[Br-]`, the pIC50 [4] was 5.40, the pIC50 [10] was 5.70 and the pIC50 [11] was 5.40. The pIC50 [17] was 5.22 and the solubility [22] was less than 500 µg/mL.
For `Cl.O=C(O)c1ccc2c(c1)n(Cc1ccc3ccccc3c1)c[n+]2Cc1ccc2ccccc2c1.[Br-]`, the pIC50 [4] was less than 4.52, the pIC50 [10] was 4.64 and the pIC50 [11] was 4.80. It also gave a pIC50 [17] of 4.92 and a solubility [22] of less than 500 µg/mL.
